esBAF inh: inhibitors of esBAF chromatin remodeling in mouse ES cells. reporter increase, % at 12.5 µM. 2% of 350,000 active. Bmi1-luciferase knock-in reporter, 24 h; 100% = twice the neutral-well signal. AID 602393; in the data active = activation above about 40%; inconclusive = no clear call, values can overlap the other calls;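 note: 0% = median of the plate's neutral control wells and 100% = double that signal; a rise in the Bmi1 reporter signal indicates esBAF inhibition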
Casp6 inh: caspase-6 (human) enzyme inhibition. P55212. 0.53% of 350,000 active. purified caspase-6, Z-VEID-R110 cleavage fluorescence. inhibition, % at 12.5 µM. AID 686996;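 active = mean inhibition across replicates at least about 35%, with every replicate also reaching that limit, limit read from the data; inconclusive = only one of the two criteria met; inactive = neither criterion met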;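 note: 0% = median of neutral control wells and 100% = no fluorescence left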
Target sequence (P55212 24-179 limits assumed): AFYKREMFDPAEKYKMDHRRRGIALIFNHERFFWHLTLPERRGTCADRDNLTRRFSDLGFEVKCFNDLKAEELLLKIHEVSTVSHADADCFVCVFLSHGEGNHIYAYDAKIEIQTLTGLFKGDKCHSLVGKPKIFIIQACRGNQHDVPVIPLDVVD
Target sequence (P55212 194-293 limits assumed): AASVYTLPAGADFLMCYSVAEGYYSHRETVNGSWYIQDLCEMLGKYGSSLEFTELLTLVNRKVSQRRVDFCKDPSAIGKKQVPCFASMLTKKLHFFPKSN
Wnt act: activates Wnt/beta-catenin signaling in a reporter cell assay. AID 743398. activation, % at 9.35 µM. 1.2% of 300,000 active. activator, plate reader; in the data active = activation above about 30%, passing the limit was not always enough; inconclusive = no clear call, values can overlap the other calls;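 note: 0% = neutral control wells and 100% = positive control wells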
NSD2 inh: inhibitors of human histone methyltransferase NSD2; AID 743445; 0.54% of 310,000 active; inhibition, % at 12.5 µM; NSD2 peptide methylation, AlphaScreen, 120 min; in the data active = inhibition above about 50%
Xi reactivation: activators of X-chromosome reactivation in mouse fibroblasts | XiGFP mouse fibroblasts, % GFP-positive cells imaging, 3 d; cells co-treated with 5-aza-dC sensitizer; scaled so ellipticine positive control = 100% | activation, % at 7.58 µM | 0.055% of 360,000 active;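 active = mean normalized replicate activation at least 10% and every replicate at or above 10%; inconclusive = only one of the two criteria met; inactive = mean below 10% and not all replicates reach 10%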;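 note: 0% = median of on-plate neutral control wells and 100% = ellipticine 6 µM median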
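Material: XiGFP fibroblasts, SV40-immortalized. Buffer or medium: DMEM plus 5-aza-dC sensitizer. Compound: single concentration per compound, delivered by pin transfer. Times: 3 days compound exposure. Controls: ellipticine 6 µM.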
MITF TRPM1 HTS: increases MITF-driven TRPM1 promoter luciferase signal; SK-MEL-5 TRPM1-promoter luciferase, 24 h; % of positive control, neutral wells = 0; activation, % at 12.5 µM; 0.75% of 300,000 active;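 active = mean activation of at least 80% with every replicate also reaching 80%; inconclusive = mean reaches 80% but some replicate falls short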;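 note: 0% = neutral control wells and 100% = parthenolide positive control wells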
Starred values were filed as active, the others as inactive; ? = inconclusive; . = no result shown. Hits are enriched below; roughly 3% of the tested compounds scored in any of these assays.

SMILES | esBAF inh | Casp6 inh | Wnt act | NSD2 inh | Xi reactivation | MITF TRPM1 HTS
CC(=O)N(C)c1ccc(NC(=O)Cc2cccs2)cc1 | 23 | 38* | 5 | 0 | 0 | 11
COc1cc(N)c(Cl)cc1C(=O)NC1CCN(Cc2ccccc2)CC1 | 5 | 49* | -3 | . | 0 | -4
Clc1ccc(-c2cnn3c(-c4ccncc4)ccnc23)cc1 | . | -1 | 64* | 3 | 0 | 15
COc1ccc(Nc2ncnc3sccc23)c(OC)c1 | 6 | -2 | -5 | 1 | 0 | 5
OC(COc1ccc(OCc2ccccc2)cc1)CN1CCCCC1 (centres undefined) | 14 | . | . | 1 | . | 88*
COCC(=O)N1[C@@H]2CN(C(=O)c3ccncc3)c3ccccc3[C@@H]2[C@@H]1CO | -2 | . | . | . | 0 | .
CC(C)(C)c1cc(C(=O)NCc2cc(F)cc3c2OCOC3)n(Cc2ccccc2)n1 | 50* | 2 | 0 | -3 | 0 | .
CCc1nnc(NC(=O)C2CCCN(C(=O)c3ccc(Cl)cc3)C2)s1 (centres undefined) | 50* | 0 | -2 | -1 | 0 | 60
Cc1cccnc1NC(=O)COc1ccc2c(c1)CCC2 | 57* | 1 | 17 | -1 | 0 | 100*
Cc1ccnc(SCC(=O)c2cccs2)n1 | . | 2 | 44* | -2 | 0 | 93*
COc1ccc(-c2nn(-c3ccccc3)cc2/C=N/NC(=O)c2ccc3c(c2)OCO3)cc1 | . | . | . | 1 | . | .
COc1ccccc1N(C)c1cc2c(c3c1ccn3C)C1CCC2C1 (centres undefined) | 16 | -1 | -7 | . | 12* | .
Cc1ccccc1/C(N)=N/OC(=O)c1ccc(F)cc1 | 48* | -1 | 8 | -4 | 0 | 28
C[C@@H]1CN([C@@H](C)CO)C(=O)c2cc(C#Cc3cccc(F)c3)cnc2O[C@H]1CN(C)Cc1ccccn1 | -5 | -2 | . | . | -1 | .
Cc1ccc(NC(=O)NC(=O)CN2CCN(c3ccc(O)cc3)CC2)c(C)c1 | 7 | 4 | -4 | 20 | 0 | -7
O=C(CSc1nnc(-c2ccncc2)o1)Nc1cc(F)ccc1F | 32 | 3 | 33* | . | 0 | 59
CSCCC(=O)N1CCCC(CO)(CCCc2ccccc2)C1 (centres undefined) | -8 | -4 | 0 | 4 | 0 | .
O=C(Cc1ccccn1)N[C@H]1C=C[C@@H](CC(=O)N2CCCCC2)O[C@H]1CO | -2 | 0 | . | . | 0 | .
O=C(NCc1cccnc1)c1cc(-c2ccccc2)on1 | 47* | . | . | -2 | . | 19
C[C@@H]1CN([C@@H](C)CO)C(=O)c2cc(-c3ccc(F)cc3)cnc2O[C@H]1CN(C)C(=O)Cc1ccccc1 | 3 | 2 | . | . | 0 | .
O=C(Nc1ccc2c(c1)OCO2)N[C@@H]1CC[C@@H](CCNC(=O)C2CCOCC2)O[C@H]1CO | -5 | -1 | . | . | 0 | .
Cc1oc(C(=O)O)cc1COc1ccccc1Cl | -3 | . | 59* | 0 | . | -10
Fc1cccc(-c2cc3nc(-c4ccccc4)cc(N4CCC5(CC4)OCCO5)n3n2)c1 | -2 | . | -2 | -3 | . | 4
CC(=O)N(C)C1=C(N2CCOCC2)C(=O)c2ccccc2C1=O | . | . | . | 98* | . | -87
CCCNC(=O)C[C@H]1CC[C@H]2[C@@H](COC[C@@H](O)CN2Cc2ccccc2F)O1 | 0 | -5 | . | . | 0 | .
SMILES | esBAF inh | Casp6 inh | Wnt act | NSD2 inh | Xi reactivation | MITF TRPM1 HTS
O=C(CNc1ccccc1F)Nc1cccc2ccccc12 | 64* | -6 | 6 | . | 0 | 6
CCOC(=O)c1[nH]c(C)c(C(=O)OCC(=O)N2CCc3ccccc32)c1C | 7 | -3 | -2 | 2 | . | -13
C[C@H](CO)N1C[C@H](C)[C@@H](CN(C)Cc2ccc(C(=O)O)cc2)Oc2c(NC(=O)CCC(F)(F)F)cccc2C1=O | . | . | . | . | 0 | .
Cc1cccc(/C(N)=N/OC(=O)Cc2cccs2)c1 | 48* | . | . | -1 | . | 95*
COc1cc(/C=C2/CCc3ccccc3C2=O)cc(OC)c1OC | -6 | . | . | 9 | . | 1
OC[C@@H]1[C@H](c2ccc(C#CC3(O)CCCC3)cc2)[C@H]2CN(Cc3cccnc3)CCCCN12 | . | 1 | . | . | 0 | .
CCN(CC)C(=O)Oc1ccc2c(=O)c(-c3ccc(OC)cc3)c(C)oc2c1 | 15 | . | . | -5 | . | -6
COc1ccc(Cc2c(-c3ccccc3)nc3ccc(Br)cn23)c(C)c1 | 61* | 1 | 23 | . | 0 | .
O=C1CCCN1CCC(=O)N1CCCC(CO)(Cc2ccccc2)C1 (centres undefined) | 63* | -3 | 32* | -4 | 0 | 49
O=C(N=Nc1c(O)[nH]c2ccccc12)c1cc(NS(=O)(=O)c2cccs2)cc(NS(=O)(=O)c2cccs2)c1 | . | 2 | -1 | -5 | 0 | -14
O=C(/C=C/c1ccco1)Nc1cccnc1Cl | 11 | 17 | 36* | 12 | 0 | .
COC(=O)C[C@@H]1CC[C@@H](NC(=O)c2ccccc2)[C@@H](CO)O1 | 2 | 6 | . | . | 0 | .
CCN(CC)c1ccc2cc(C(=O)Nc3ccccn3)c(=O)oc2c1 | 49* | . | 27 | -1 | . | 10
CCCCSc1nnc(-c2ccc(C)cc2)n1C | 20 | . | 53* | 0 | . | 34
Cc1ccc(S(=O)(=O)Nc2ccc3c(c2)C(=O)N([C@H](C)CO)C[C@@H](C)[C@H](CN(C)C(=O)Nc2ccccc2)OCCCC[C@@H](C)O3)cc1 | -1 | -2 | . | . | -1 | .
Cc1ccc(N2C(=O)c3ccccc3NC2C(C)Cc2ccc3c(c2)OCO3)cc1 (centres undefined) | 52* | . | . | 0 | . | .
O=C(Nc1ccccn1)c1ccc(S(=O)(=O)N2CCCCC2)cc1 | 40 | -2 | 23 | . | 0 | 91*
CC(=C/c1ccccc1)/C=N/NC(=O)c1cccs1 | . | 4 | 4 | 0 | 0 | .
COc1cc(C=C2C(=O)C=CC2=O)ccc1O | . | 79* | -3 | . | 2 | .
C(=N\Nc1nc2ccccc2[nH]1)/c1ccc2c(c1)OCCO2 | . | 2 | 35* | 3 | 0 | .
CC(C)CN=CC1=C(O)c2ccccc2C1=O | . | -1 | 26 | 1 | 0 | .
COc1cccc2cc(-c3nc4ccccc4o3)c(=O)oc12 | 19 | 1 | 42* | -9 | 0 | 36
COc1ccc(N(C(=O)Cn2cnc3ccccc32)C(C(=O)NC2CCCCC2)c2ccccc2)cc1 (centres undefined) | -3 | . | 56* | . | . | 4
CO[C@@H]1CN(C)C(=O)c2cc(NC(=O)C3CC3)ccc2OC[C@H](C)N(Cc2nccs2)C[C@H]1C | -12 | 6 | . | . | 0 | .

Bioassay records (PubChem)
